Assay results as given in ChEMBL document CHEMBL1138807, “4,5-dihydro-1H-pyrazole derivatives with inhibitory nNOS activity in rat brain: synthesis and structure-activity relationships” (J Med Chem, 2004).

Key:
[1] = molecular target: Kynurenine 3-monooxygenase (Rattus norvegicus) (UniProt O88867); experiment: Percent kynurenine 3-hydroxylase activity determined by the conversion of L-kynurenine to 3-hydroxykynurenine in rat striatum at 1 mM concentration of compound (value is mean +/- SEM); assay type: tissue-based
Chain of Kynurenine 3-monooxygenase (Rattus norvegicus) (O88867 whole entry, looked up): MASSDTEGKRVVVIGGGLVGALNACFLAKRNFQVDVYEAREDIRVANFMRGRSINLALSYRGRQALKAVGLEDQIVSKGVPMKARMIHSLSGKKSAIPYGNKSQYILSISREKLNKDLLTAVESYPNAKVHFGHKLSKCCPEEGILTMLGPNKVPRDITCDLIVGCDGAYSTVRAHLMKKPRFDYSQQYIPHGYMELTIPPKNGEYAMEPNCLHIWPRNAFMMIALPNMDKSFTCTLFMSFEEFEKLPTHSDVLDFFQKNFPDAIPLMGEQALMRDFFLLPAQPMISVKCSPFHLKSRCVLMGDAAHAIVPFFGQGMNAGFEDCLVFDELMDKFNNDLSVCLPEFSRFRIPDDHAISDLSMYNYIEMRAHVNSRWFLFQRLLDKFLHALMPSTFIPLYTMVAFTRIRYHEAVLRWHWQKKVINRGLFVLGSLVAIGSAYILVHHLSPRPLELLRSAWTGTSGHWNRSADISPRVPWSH
Outline: (§1)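 Enzyme source: rat striatal pellet (sucrose homogenate, 10000g), resuspended in 0.14 M KCl, 20 mM phosphate, pH 7. Incubation in 0.1 M phosphate, 4 mM MgCl2, 100 µM L-kynurenine with NADPH; compound 1 mM final in DMSO; 37 °C, 60 min. Stopped with cold perchloric acid. 3-Hydroxykynurenine measured by HPLC with electrochemical detection against a DHBA internal standard; activity expressed as nmol/h/g wet brain.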

[2] = molecular target: Nitric oxide synthase 1 (Rattus norvegicus) (UniProt P29476); experiment: Percent inhibition towards rat striatal neuronal nitric oxide synthase (nNOs) at 1 mM concentration (value is mean +/- SEM)
Chain of Nitric oxide synthase 1 (Rattus norvegicus) (P29476 whole entry): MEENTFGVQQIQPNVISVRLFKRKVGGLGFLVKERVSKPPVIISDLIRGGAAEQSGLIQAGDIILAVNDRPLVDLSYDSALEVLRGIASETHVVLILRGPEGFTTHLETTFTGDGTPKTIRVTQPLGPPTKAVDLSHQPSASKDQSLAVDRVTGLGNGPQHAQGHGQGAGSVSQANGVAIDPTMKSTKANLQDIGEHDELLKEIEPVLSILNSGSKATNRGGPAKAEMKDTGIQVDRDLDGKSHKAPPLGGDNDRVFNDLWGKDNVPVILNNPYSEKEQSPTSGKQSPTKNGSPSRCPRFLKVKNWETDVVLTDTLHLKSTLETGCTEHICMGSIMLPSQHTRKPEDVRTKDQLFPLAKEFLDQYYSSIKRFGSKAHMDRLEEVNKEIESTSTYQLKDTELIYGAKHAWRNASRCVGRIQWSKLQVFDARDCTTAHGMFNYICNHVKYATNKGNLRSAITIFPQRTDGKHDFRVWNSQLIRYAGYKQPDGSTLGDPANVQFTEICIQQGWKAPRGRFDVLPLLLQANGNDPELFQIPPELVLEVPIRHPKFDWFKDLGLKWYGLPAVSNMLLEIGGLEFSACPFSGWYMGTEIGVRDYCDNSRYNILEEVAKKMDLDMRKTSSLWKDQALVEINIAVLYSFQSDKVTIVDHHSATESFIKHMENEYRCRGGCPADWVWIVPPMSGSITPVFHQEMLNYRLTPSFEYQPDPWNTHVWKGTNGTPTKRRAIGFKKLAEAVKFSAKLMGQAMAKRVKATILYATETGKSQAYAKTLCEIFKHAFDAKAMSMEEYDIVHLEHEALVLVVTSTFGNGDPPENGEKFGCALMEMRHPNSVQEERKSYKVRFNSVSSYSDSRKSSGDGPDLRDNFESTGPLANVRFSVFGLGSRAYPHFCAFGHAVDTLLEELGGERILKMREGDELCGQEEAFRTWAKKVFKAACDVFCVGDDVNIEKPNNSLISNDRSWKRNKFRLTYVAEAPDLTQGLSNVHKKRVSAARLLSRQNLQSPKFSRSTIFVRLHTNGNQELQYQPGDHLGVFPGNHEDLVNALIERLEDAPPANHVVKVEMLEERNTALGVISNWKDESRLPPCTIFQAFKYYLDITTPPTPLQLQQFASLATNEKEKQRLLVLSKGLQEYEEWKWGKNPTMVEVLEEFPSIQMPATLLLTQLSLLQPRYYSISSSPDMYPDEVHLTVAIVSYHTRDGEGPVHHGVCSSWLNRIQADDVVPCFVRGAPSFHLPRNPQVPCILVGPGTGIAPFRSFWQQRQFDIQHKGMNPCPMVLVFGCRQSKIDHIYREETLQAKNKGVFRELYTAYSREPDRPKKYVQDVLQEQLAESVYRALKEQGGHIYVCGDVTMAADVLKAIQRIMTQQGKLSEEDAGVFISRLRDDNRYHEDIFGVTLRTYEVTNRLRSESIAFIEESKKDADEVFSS
Outline: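 Rat striatal crude homogenate (two striata homogenized in Tris buffer with protease inhibitors, pH 7.6; 1000g supernatant). Conversion of L-[3H]-arginine to L-[3H]-citrulline in 25 mM Tris, 30 µM H4-biopterin, 10 µM FAD, 0.1 mM CaCl2, 10 µM L-arginine plus 50 nM tracer. Started with 0.75 mM NADPH; compound 1 mM final in DMSO; 37 °C, 30 min. Citrulline separated on Dowex-50W and counted by scintillation. Blank omits NADPH. Three experiments in triplicate, four rat striata each.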

[3] = molecular target: Kynurenine 3-monooxygenase (Rattus norvegicus) (UniProt O88867); experiment: Inhibitory activity against kynurenine 3-hydroxylase at 1 mM concentration; outline: as §1

Row | Activity [1] [%] | inhibition [2] [%] | inhibition [3] [%] | SMILES
1 | 86.9 | 38.8 | – | Nc1ccccc1C1=NN(C(=O)C2CC2)CC1
2 | 96.5 | 38.3 | – | COc1ccc(N)c(C2=NN(C(=O)C3CCC3)CC2)c1
3 | 88.7 | 45 | – | CCCC(=O)NC(CC(=O)c1cc(OC)ccc1N)C(=O)O (stereo not drawn)
4 | – | 58.9 | – | COc1ccc(N)c(C2=NN(C(=O)c3ccccc3)CC2)c1
5 | 105 | 49.9 | – | COc1ccc(N)c(C2=NN(C(=O)C3CCCC3)CC2)c1
6 | 106 | 61.1 | – | Nc1ccc(Cl)cc1C1=NN(C(=O)c2ccccc2)CC1
7 | 97.7 | 34.4 | – | CCCC(=O)N1CCC(c2cc(Cl)ccc2N)=N1
8 | 123 | 62.2 | – | COc1ccc(N)c(C2=NN(C(=O)C3CC3)CC2)c1
9 | 98.8 | 38 | – | COc1ccc(N)c(C2=NN(C(C)=O)CC2)c1
10 | 98.1 | 70.2 | – | Nc1ccc(Cl)cc1C1=NN(C(=O)C2CC2)CC1
11 | 96.4 | 34.7 | – | CCCC(=O)N1CCC(c2cc(OC)ccc2N)=N1
12 | 87.4 | 62.2 | – | COc1ccc(N)c(C2=NN(C(=O)C3CCCCC3)CC2)c1
13 | 97.7 | 46.1 | – | CCC(=O)N1CCC(c2cc(Cl)ccc2N)=N1
14 | 85 | 52.4 | – | CCCC(=O)N1CCC(c2ccccc2N)=N1
15 | 85.2 | 36.5 | – | CCC(=O)N1CCC(c2ccccc2N)=N1
16 | 77.8 | 33.7 | 22.1 | CC(=O)N1CCC(c2ccccc2N)=N1
17 | 111 | 47.6 | – | CC(=O)N1CCC(c2cc(Cl)ccc2N)=N1
18 | 101 | 68.5 | – | COc1ccc(N)c(C(=O)CC(NC(C)=O)C(=O)O)c1 (stereo not drawn)
19 | 82.5 | 57 | – | Nc1ccccc1C1=NN(C(=O)c2ccccc2)CC1
20 | 81.1 | 53.3 | 18.9 | CCC(=O)N1CCC(c2cc(OC)ccc2N)=N1
21 | 120 | 49.8 | – | CCCCC(=O)N1CCC(c2cc(OC)ccc2N)=N1
